# Columns and labels:
# [1] = Inhibition of DOX-TEG-TAM uptake in ER expressing Rtx6 cells; format: cell-based; conditions: human
# In short: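 Rtx-6 cells in tamoxifen-free medium got 0.5 µM conjugate for 1 h with or without estradiol at various concentrations. Flow cytometry of anthracycline fluorescence: excitation 488 nm, emission 570–600 nm, 10000 cells. Mean fluorescence minus drug-free background.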
# MDA-MB-435 [2] = assay: Inhibition of DOX-TEG-TAM uptake in MDA-MB-435 cells; format: cell-based; conditions: human
# In short: (§1)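 Competition read by flow cytometry. MDA-MB-435 cells adhered overnight, then given 0.5 µM anthracycline for 1 h with or without tamoxifen at various concentrations (up to 10 µM). Cells trypsinized and kept cold in serum-free, phenol red-free RPMI. Excitation 488 nm, emission 570–600 nm, 10000 cells. Mean fluorescence with drug-free background subtracted.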
# [3] = Drug uptake in MCF7/Adr cells at 500 nM; format: ADME, cell-based; conditions: human, nci/adr-res, 0.5 µM
# In short: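 MCF-7/Adr cells in log phase (RPMI 1640, 10% FBS), plated 450000 cells/well and adhered overnight; exposed to 0.5 μM drug (from 100× DMSO/1% AcOH stock) for 20, 40, 60 min. Cells were trypsinized, quenched and resuspended in cold serum-free, phenol red free RPMI, then held on ice. Flow cytometry: ex 488 nm, em 570–600 nm, 10000 cells; mean fluorescence minus drug-free background.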
# [4] = Growth inhibition of ER expressing Rtx6 cells after 4 hrs; format: functional; conditions: Homo sapiens
# MCF7 [5] = assay: Drug uptake in ER expressing MCF7 cells; format: ADME, cell-based; conditions: human
# In short: (§2)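 Cells adhered overnight at 450000 per well, then were exposed to 0.5 µM drug for 1 h (uptake also at 20 and 40 min). They were trypsinized, washed cold, and held on ice in serum-free, phenol red-free RPMI. Flow cytometry: excitation 488 nm, emission 570–600 nm, 10000 cells, mean fluorescence minus drug-free background. Settings were fixed per cell line.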
# [6] = target: T1, Anti-estrogen binding site (AEBS) (Homo sapiens) (UniProt Q15125+Q9UBM7); assay: Binding affinity at AEBS; format: protein-complex assay
# In short: (§3)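 AEBS source: MCF-7 cell lysate (sonicated, 12000g supernatant, diluted to 2.0 mg/mL protein, pH 7.4 lysis buffer with molybdate and protease inhibitors). [3H]tamoxifen at 5, 0.5 or 0.05 nM, with 1000 nM estradiol to saturate ER, plus cold competitor; 18 h at 4 °C. Dextran-coated charcoal strip, scintillation counting. Binding expressed relative to E/Z-4-OHT from reduction of bound tritium; competitors in duplicate.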
# [7] = Drug uptake in ER expressing Rtx6 cells at 500 nM; format: ADME, cell-based; conditions: human, 0.5 µM; in short: as §2
# [8] = target: T1, Anti-estrogen binding site (AEBS) (Homo sapiens); assay: Displacement of 5 nM [3H]tamoxifen from AEBS in MCF7 cell lysate relative to E/Z-4-hydroxytamoxifen; format: cell-free; in short: as §3
# [9] = tested on: MDA-MB-231 (Homo sapiens); assay: Drug uptake in MDA-MB-231 cells at 500 nM for 1 hr relative to MDA-MB-435 cells; conditions: mda-mb-231, 1 h, 0.5 µM
# [10] = target: T1, Anti-estrogen binding site (AEBS) (Homo sapiens); assay: Displacement of 0.05 nM [3H]tamoxifen from AEBS in MCF7 cell lysate relative to E/Z-4-hydroxytamoxifen; format: cell-free; in short: as §3
# [11] = target: T1, Anti-estrogen binding site (AEBS) (Homo sapiens); assay: Displacement of 0.5 nM [3H]tamoxifen from AEBS in MCF7 cell lysate relative to E/Z-4-hydroxytamoxifen; format: cell-free; in short: as §3
# MCF7 [12] = assay: Drug uptake in MCF7 cells at 500 nM for 1 hr relative to MDA-MB-435 cells; format: ADME, cell-based; conditions: human, mcf7, 1 h, 0.5 µM; in short: as §2
# MDA-MB-435 [13] = assay: Decrease doxorubicin-saliform uptake in MDA-MB-435 cells at 10 uM after 1 hr relative to DOX-TEG-TAM; format: ADME, cell-based; parameters: scale not given: the % may be the effect or the level left; conditions: human, mda-mb-435, 1 h; in short: as §1
# MDA-MB-435 [14] = assay: Decrease in DOX-TEG-TAM uptake in MDA-MB-435 cells after 1 hr; format: ADME, cell-based; conditions: human, mda-mb-435, 1 h; in short: as §1
# MDA-MB-435 [15] = assay: Decrease in doxorubicin uptake in MDA-MB-435 cells at 10 uM after 1 hr relative to DOX-TEG-TAM; format: ADME, cell-based; parameters: scale not given: the % may be the effect or the level left; conditions: human, mda-mb-435, 1 h; in short: as §1
# MDA-MB-435 [16] = assay: Decrease DOX-TEG-TAM uptake in MDA-MB-435 cells at 10 uM after 1 hr relative to control; format: ADME, cell-based; parameters: scale not given: the % may be the effect or the level left; conditions: human, mda-mb-435, 1 h; in short: as §1
smiles,measurement,setting,value
C[C@]12CC[C@@H]3c4ccc(O)cc4CC[C@H]3[C@@H]1CC[C@@H]2O [ESTRADIOL],Activity,[1],Dose-dependent effect
same,Activity,MDA-MB-435 [2],Not Active
COc1cccc2c1C(=O)c1c(O)c3c(c(O)c1C2=O)C[C@@](O)(C(=O)CO)C[C@@H]3O[C@H]1C[C@H](NCNC(=O)c2ccccc2O)[C@H](O)[C@H](C)O1,Relative Fluorescent Unit,[3],1
same,IC50,[4],0.061 µM
same,Relative Fluorescent Unit,MCF7 [5],16
CC/C(=C(/c1ccc(O)cc1)c1ccc(OCCN(C)CCOCCOCCO/N=C/c2ccc(O)c(C(=O)NCN[C@H]3C[C@H](O[C@H]4C[C@](O)(C(=O)CO)Cc5c(O)c6c(c(O)c54)C(=O)c4c(OC)cccc4C6=O)O[C@@H](C)[C@H]3O)c2)cc1)c1ccccc1,Activity,[6],60%
same,Relative Fluorescent Unit,[7],14
same,Activity,[8],48%
same,Drug uptake,[9],25%
same,Activity,[10],70%
same,IC50,[4],0.067 µM
same,Activity,[11],72%
same,Drug uptake,MCF7 [12],25%
same,Relative Fluorescent Unit,MCF7 [5],25
CC/C(=C(\c1ccccc1)c1ccc(OCCN(C)C)cc1)c1ccccc1 [TAMOXIFEN],Activity,MDA-MB-435 [13],6%
same,Activity,MDA-MB-435 [14],Dose-dependent effect
same,Activity,MDA-MB-435 [15],8%
same,Activity,MDA-MB-435 [16],47%
